pIC50: −log10 of the molar value.
How the values were obtained:
Assay type in all cases: functional, cell-based
A549 = assay: Cytotoxicity against human A549 cells after 24 hrs by MTT assay; conditions: A549, 24 h
How it was run: (§1)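 Human cancer lines from ATCC, seeded at 3000 cells per well and exposed 24 h later to a range of concentrations for 24 h. MTT was then added, plates were incubated a further 24 h, and viability was read as absorbance at 570 nm. IC50 values were calculated from the readings.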

HCT-8 = assay: Cytotoxicity against human HCT8 cells after 24 hrs by MTT assay; conditions: HCT-8, 24 h; how it was run: as §1
Bel-7402 = assay: Cytotoxicity against human Bel7402 cells after 24 hrs by MTT assay; conditions: Bel-7402, 24 h; how it was run: as §1
[1] = Cytotoxicity against human PC3M cells after 24 hrs by MTT assay; conditions: PC-3M; how it was run: as §1

Structure (SMILES)	pIC50 (A549)	pIC50 (HCT-8)	pIC50 (Bel-7402)	pIC50 [1]
CC(=O)O[C@H]1C[C@]2(O)C(COC(=O)C(OC(=O)CC(C)C)C(C)C)=CO[C@@H](OC(=O)CC(C)C)[C@@H]2[C@@]12CO2 (stereo partly specified)	5.13	5.60	5.40	5.72
CC(=O)O[C@H]1C[C@]2(O)C(COC(=O)CC(C)C)=CO[C@@H](OC(=O)CC(C)C)[C@@H]2[C@@]12CO2	5.15	5.82	5.64	5.66
CC(=O)OCC1=CO[C@@H](OC(=O)CC(C)C)[C@H]2C1=C[C@H](OC(=O)CC(C)C)[C@]2(O)COC(C)=O	5.07	< 5.00	< 5.00	< 5.00
CC(=O)OCC1=CO[C@@H](OC(=O)CC(C)C)[C@H]2C1=C[C@H](OC(=O)CC(C)(C)OC(C)=O)[C@]21CO1 [ACEVALTRATE]	5.54	6.00	5.77	5.85
CC(=O)OC[C@]1(O)[C@H]2[C@H](OC(=O)CC(C)C)OC=C(COC(=O)CC(C)C)[C@H]2C[C@@H]1OC(C)=O [DIDROVALTRATE ACETOXY HYDRIN]	5.52	5.59	5.36	5.80
CC(=O)O[C@H]1C[C@@H]2C(COC(=O)CC(C)C)=CO[C@@H](OC(=O)CC(C)C)[C@@H]2[C@@]12CO2 [DIDROVALTRATE]	< 5.00	5.18	5.12	5.42
CC(=O)O[C@H]1C[C@]2(O)C(COC(=O)C(OC(=O)CC(C)C)C(C)C)=CO[C@@H](OC(=O)CC(C)C)[C@@H]2[C@@]1(O)COC(=O)CC(C)(C)OC(C)=O (stereo partly specified) [JATAMANVALTRATE A]	< 5.00	< 5.00	< 5.00	5.28
CC(=O)O[C@H]1C[C@]2(O)C(COC(=O)C(OC(=O)CC(C)C)C(C)C)=CO[C@@H](OC(=O)CC(C)C)[C@@H]2[C@@]1(O)COC(=O)CC(C)C (stereo partly specified) [JATAMANVALTRATE B]	< 5.00	5.21	< 5.00	5.41
CC(=O)OC[C@@]1(O)[C@@H](OC(C)=O)C[C@]2(O)C(COC(=O)C(OC(=O)CC(C)C)C(C)C)=CO[C@@H](OC(=O)CC(C)C)[C@H]12 (stereo partly specified) [JATAMANVALTRATE C]	< 5.00	< 5.00	< 5.00	< 5.00
CC(=O)O[C@H]1C[C@]2(O)C(COC(=O)C(OC(=O)CC(C)C)C(C)C)=CO[C@@H](OC(=O)CC(C)C)[C@@H]2[C@@]1(O)COC(=O)c1ccccc1O (stereo partly specified) [JATAMANVALTRATE D]	< 5.00	5.35	5.01	5.42
COC[C@@]1(O)[C@@H](OC(C)=O)C[C@]2(O)C(COC(=O)C(OC(=O)CC(C)C)C(C)C)=CO[C@@H](OC(=O)CC(C)C)[C@H]12 (stereo partly specified) [JATAMANVALTRATE E]	< 5.00	5.01	5.07	< 5.00
CC(=O)O[C@H]1C[C@@H]2C(COC(=O)CC(C)C)=CO[C@@H](OC(=O)CC(C)C)[C@@H]2[C@@]1(O)COC(=O)CC(C)(C)OC(C)=O [JATAMANVALTRATE F]	< 5.00	< 5.00	5.06	5.37
CC(=O)OC[C@]1(O)[C@H]2[C@H](OC(=O)CC(C)C)OC=C(COC(=O)CC(C)C)[C@H]2C[C@@H]1O [JATAMANVALTRATE G]	< 5.00	< 5.00	5.23	5.25
CC(=O)O[C@H]1C[C@@H]2C(COC(=O)CC(C)C)=CO[C@@H](OC(=O)CC(C)C)[C@@H]2[C@@]1(O)CO [JATAMANVALTRATE H]	< 5.00	< 5.00	< 5.00	5.28
CC(=O)O[C@H]1C=C2C(COC(=O)CC(C)C)=CO[C@@H](OC(=O)CC(C)C)[C@@H]2[C@@]1(O)COC(=O)c1ccccc1O [JATAMANVALTRATE I]	< 5.00	5.01	< 5.00	5.41
CC(=O)OCC1=CO[C@@H](OC(=O)CC(C)C)[C@H]2C1=C[C@H](O)[C@]2(O)COC(=O)CC(C)C [JATAMANVALTRATE J]	< 5.00	< 5.00	< 5.00	5.24
CC(=O)OCC1=CO[C@@H](OC(=O)CC(C)C)[C@H]2C1=C[C@H](OC(=O)CC(C)C)[C@]2(O)CO [JATAMANVALTRATE K]	< 5.00	< 5.00	5.15	5.30
CC(C)CC(=O)OC(C(=O)OCC1=CO[C@@H](OC(=O)CC(C)C)[C@@H]2[C@@]3(CO3)[C@@H](O)C[C@]12O)C(C)C (stereo partly specified) [JATAMANVALTRATE L]	< 5.00	< 5.00	5.12	5.47
CCOCC1=CO[C@@H](OC(=O)CC(C)C)[C@@H]2[C@@]3(CO3)[C@@H](OC(C)=O)C[C@]12O [JATAMANVALTRATE M]	< 5.00	< 5.00	< 5.00	5.20
CC(=O)O[C@H]1C(=O)[C@@]2(C)[C@H]([C@H](OC(=O)c3ccccc3)[C@]3(O)C[C@H](OC(=O)[C@H](O)[C@@H](NC(=O)c4ccccc4)c4ccccc4)C(C)=C1C3(C)C)[C@]1(OC(C)=O)CO[C@@H]1C[C@@H]2O [PACLITAXEL]	8.28	–	7.02	7.57
CC(=O)O[C@H]1C[C@]2(O)C(COC(=O)C(OC(=O)CC(C)C)C(C)C)=CO[C@@H](OC(=O)CC(C)C)[C@@H]2[C@@]1(O)COC(=O)C(OC(=O)CC(C)C)C(C)C (stereo partly specified) [VALERIOTETRATE A]	< 5.00	5.09	5.00	5.51
CC(=O)OC[C@]1(O)[C@H]2[C@H](OC(=O)CC(C)C)OC=C(COC(=O)C(OC(=O)CC(C)C)C(C)C)[C@@]2(O)C[C@@H]1O (stereo partly specified) [VALERIOTRIATE B]	< 5.00	< 5.00	< 5.00	5.41
CC(=O)OCC1=CO[C@@H](OC(=O)CC(C)C)[C@H]2C1=C[C@H](OC(=O)CC(C)C)[C@]21CO1 [VALTRATE]	5.43	5.74	5.21	5.80

Reference: ChEMBL document CHEMBL1151831, “Acylated iridoids with cytotoxicity from Valeriana jatamansi” (J Nat Prod, 2009)
